Key:
[1] = system: Rattus norvegicus; experiment: Percentage fall in systolic blood pressure after 2 hours at 25 mg/kg given perorally; type: functional, Artery; settings: route oral
Method in brief: (§1)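 Male Okamoto-Aoki spontaneously hypertensive rats, trained, in groups of four matched for mean systolic pressure; five treated groups and one vehicle control run concurrently. Oral dosing in water (solution or suspension, 0.1 mL/10 g) on two consecutive mornings. On day 2, rats were restrained at 30.0 ± 1.0 °C and tail-cuff systolic pressure recorded at 1–4 h; percent fall versus control, 1-tail t test, p ≤ 0.05.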

[2] = system: Rattus norvegicus; experiment: Percentage fall in systolic blood pressure after 4 hours at 25 mg/kg given perorally; type: functional, Artery; settings: route oral; method in brief: as §1
[3] = system: Rattus norvegicus; experiment: Percentage fall in systolic blood pressure after 1 hr at 25 mg/kg given perorally; type: functional, Artery; settings: route oral; method in brief: as §1
[4] = system: Rattus norvegicus; experiment: (§2) Percentage fall in systolic blood pressure after 3 hours at 50 mg/kg given perorally; type: functional, Artery; settings: route oral
Method in brief: (§3)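 Male Okamoto-Aoki SHR, four per group, with a concurrent vehicle control group. Oral dosing in water (0.1 mL/10 g) on two consecutive mornings. After the day-2 dose, rats were restrained in a 30 °C chamber. Tail-cuff systolic pressure was taken at 1-4 h from four traces per rat. Result is % decrease versus control mean, by 1-tailed t test, p ≤ 0.05.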

[5] = system: Rattus norvegicus; experiment: (§4) Percentage fall in systolic blood pressure after 1 hr at 50 mg/kg given perorally; type: functional, Artery; settings: route oral; method in brief: as §3
[6] = system: Rattus norvegicus; experiment: (§5) Percentage fall in systolic blood pressure after 4 hours at 50 mg/kg given perorally; type: functional, Artery; settings: route oral; method in brief: as §3
[7] = system: Rattus norvegicus; experiment: (§6) Percentage fall in systolic blood pressure after 2 hours at 50 mg/kg given perorally; type: functional, Artery; settings: route oral; method in brief: as §3
[8] = system: Rattus norvegicus; experiment: as §5; type: functional, organism-based; parameters: dose 50 mg/kg; settings: Artery; method in brief: as §3
[9] = system: Rattus norvegicus; experiment: as §6; type: functional, organism-based; parameters: dose 50 mg/kg; settings: Artery; method in brief: as §3
[10] = system: Rattus norvegicus; experiment: as §2; type: functional, organism-based; parameters: dose 50 mg/kg; settings: Artery; method in brief: as §3
[11] = system: Rattus norvegicus; experiment: as §4; type: functional, organism-based; parameters: dose 50 mg/kg; settings: Artery; method in brief: as §1
[12] = system: Rattus norvegicus; experiment: Percentage fall in systolic blood pressure after 3 hours at 25 mg/kg given perorally; type: functional, Artery; settings: route oral; method in brief: as §1
[13] = system: Rattus norvegicus; experiment: (§7) Percentage fall in systolic blood pressure after 4 hours at 12.5 mg/kg given perorally; type: functional, Artery; settings: route oral; method in brief: as §3
[14] = system: Rattus norvegicus; experiment: Percentage fall in systolic blood pressure after 3 hours at 12.5 mg/kg given perorally; type: functional, Artery; settings: route oral; method in brief: as §3
[15] = system: Rattus norvegicus; experiment: (§8) Percentage fall in systolic blood pressure after 1 hr at 12.5 mg/kg given perorally; type: functional, Artery; settings: route oral; method in brief: as §3
[16] = system: Rattus norvegicus; experiment: Percentage fall in systolic blood pressure after 2 hours at 12.5 mg/kg given perorally; type: functional, Artery; settings: route oral; method in brief: as §3
[17] = system: Rattus norvegicus; experiment: Percentage fall in systolic blood pressure after 3 hr at 12.5 mg/kg given perorally; type: functional, organism-based; parameters: dose 12.5 mg/kg; settings: Artery; method in brief: as §1
[18] = system: Rattus norvegicus; experiment: as §8; type: functional, organism-based; parameters: dose 12.5 mg/kg; settings: Artery; method in brief: as §1
[19] = system: Rattus norvegicus; experiment: Percentage fall in systolic blood pressure after 2 hr at 12.5 mg/kg given perorally; type: functional, organism-based; parameters: dose 12.5 mg/kg; settings: Artery; method in brief: as §1
[20] = system: Rattus norvegicus; experiment: Percentage fall in systolic blood pressure after 4 hr at 12.5 mg/kg given perorally; type: functional, organism-based; parameters: dose 12.5 mg/kg; settings: Artery; method in brief: as §1
[21] = system: Rattus norvegicus; experiment: Percentage fall in systolic blood pressure after 3 hr at 25 mg/kg given perorally; type: functional, Artery; settings: route oral, 25 mg/kg; method in brief: as §1
[22] = system: Rattus norvegicus; experiment: Percentage fall in systolic blood pressure after 2 hr at 25 mg/kg given perorally; type: functional, Artery; settings: route oral, 25 mg/kg; method in brief: as §1
[23] = system: Rattus norvegicus; experiment: as §7; type: functional, organism-based; parameters: dose 12.5 mg/kg; settings: Artery; method in brief: as §3

O=C1COC2(CCN(CCC(=O)c3ccc(F)cc3)CC2)CN1
Decrease in SBP [1]: 24% | Decrease in SBP [2]: 20% | Decrease in SBP [3]: 27%

CC(=O)NCC1CCN(CCc2c[nH]c3ccccc23)CC1
Decrease in SBP [4]: 15% | Decrease in SBP [5]: 30% | Decrease in SBP [6]: 26% | Decrease in SBP [7]: 26%

CC1OC2(CCN(CCc3c[nH]c4ccccc34)CC2)CN(C)C1=O (centres undefined)
Decrease in SBP [5]: 32% | Decrease in SBP [8]: Not significant | Decrease in SBP [9]: Not significant | Decrease in SBP [10]: Not significant

COc1ccc(CCN2CCC3(CC2)CNC(=O)CO3)cc1OC
Decrease in SBP [8]: Not significant | Decrease in SBP [9]: Not significant | Decrease in SBP [11]: Not significant | Decrease in SBP [10]: Not significant

CCN1CC2(CCN(CCCC(=O)c3ccc(F)cc3)CC2)OCC1=O
Decrease in SBP [1]: 31% | Decrease in SBP [2]: 13% | Decrease in SBP [3]: 35% | Decrease in SBP [12]: 27%

CCCN1CC2(CCN(CCc3c[nH]c4ccccc34)CC2)OCC1=O
Decrease in SBP [13]: 16% | Decrease in SBP [4]: 22% | Decrease in SBP [5]: 47% | Decrease in SBP [14]: 24% | Decrease in SBP [6]: 39% | Decrease in SBP [15]: 18% | Decrease in SBP [7]: 22% | Decrease in SBP [16]: 26%

CCN1C(=O)COC2(CCN(CCc3c[nH]c4ccccc34)CC2)C1C (centres undefined)
Decrease in SBP [5]: 20% | Decrease in SBP [8]: Not significant | Decrease in SBP [9]: Not significant | Decrease in SBP [10]: Not significant

CCC1NC(=O)COC12CCN(CC(O)C1COc3ccccc3O1)CC2 (centres undefined)
Decrease in SBP [4]: 36% | Decrease in SBP [5]: 40% | Decrease in SBP [6]: 26% | Decrease in SBP [7]: 44%

COCC(=O)NCC1CCN(CCc2c[nH]c3ccccc23)CC1
Decrease in SBP [4]: 13% | Decrease in SBP [5]: 20% | Decrease in SBP [6]: 26% | Decrease in SBP [7]: 18%

CC1N(C)C(=O)COC12CCN(CCc1c[nH]c3ccccc13)CC2 (centres undefined)
Decrease in SBP [5]: 29% | Decrease in SBP [8]: Not significant | Decrease in SBP [7]: 22% | Decrease in SBP [10]: Not significant

CCC1OC2(CCN(CCc3c[nH]c4ccccc34)CC2)CNC1=O (centres undefined)
Decrease in SBP [4]: 15% | Decrease in SBP [5]: 26% | Decrease in SBP [8]: Not significant | Decrease in SBP [7]: 23%

O=C1COC2(CCN(CCc3c[nH]c4ccccc34)CC2)CN1Cc1ccccc1
Decrease in SBP [5]: 18% | Decrease in SBP [8]: Not significant | Decrease in SBP [9]: Not significant | Decrease in SBP [10]: Not significant

O=C1COC2(CCN(CCCOc3ccccc3)CC2)CN1
Decrease in SBP [17]: Not significant | Decrease in SBP [18]: Not significant | Decrease in SBP [19]: Not significant | Decrease in SBP [20]: Not significant

COC1(CNC(=O)c2ccccc2)CCN(CCc2c[nH]c3ccccc23)CC1
Decrease in SBP [4]: 22% | Decrease in SBP [5]: 30% | Decrease in SBP [8]: Not significant | Decrease in SBP [7]: 28%

COC1(CNC(C)=O)CCN(CCc2c[nH]c3ccccc23)CC1
Decrease in SBP [5]: 17% | Decrease in SBP [8]: Not significant | Decrease in SBP [9]: Not significant | Decrease in SBP [10]: Not significant

O=C1COC2(CCN(C3CCc4ccccc4C3)CC2)CN1 (centres undefined)
Decrease in SBP [4]: 23% | Decrease in SBP [5]: 28% | Decrease in SBP [6]: 20% | Decrease in SBP [7]: 24%

O=C1COC2(CCN(CCc3ccc(F)cc3)CC2)CN1
Decrease in SBP [17]: Not significant | Decrease in SBP [18]: Not significant | Decrease in SBP [19]: Not significant | Decrease in SBP [20]: Not significant

O=C(NCC1CCN(CCc2c[nH]c3ccccc23)CC1)c1ccccc1
Decrease in SBP [4]: 30% | Decrease in SBP [6]: 32% | Decrease in SBP [7]: 27% | Decrease in SBP [11]: Not significant

NCC1CCN(CCc2c[nH]c3ccccc23)CC1
Decrease in SBP [5]: 20% | Decrease in SBP [6]: 20% | Decrease in SBP [7]: 24% | Decrease in SBP [10]: Not significant

CCN1CC2(CCN(CCc3c[nH]c4ccccc34)CC2)OCC1=O
Decrease in SBP [13]: 21% | Decrease in SBP [4]: 28% | Decrease in SBP [5]: 55% | Decrease in SBP [14]: 30% | Decrease in SBP [6]: 42% | Decrease in SBP [15]: 22% | Decrease in SBP [7]: 33% | Decrease in SBP [16]: 33%

CN1CC2(CCN(CC(O)C3COc4ccccc4O3)CC2)OCC1=O (stereo in doubt; 61)
Decrease in SBP [17]: Not significant

CN1CC2(CCN(CC(O)C3COc4ccccc4O3)CC2)OCC1=O (stereo in doubt; 60)
Decrease in SBP [21]: 17% | Decrease in SBP [3]: 41% | Decrease in SBP [22]: 33%

CCC1OC2(CCN(CCc3c[nH]c4ccccc34)CC2)CN(C)C1=O (centres undefined)
Decrease in SBP [5]: 16% | Decrease in SBP [8]: Not significant | Decrease in SBP [9]: Not significant | Decrease in SBP [10]: Not significant

CCC(=O)NCC1CCN(CCc2c[nH]c3ccccc23)CC1
Decrease in SBP [4]: 15% | Decrease in SBP [5]: 23% | Decrease in SBP [8]: Not significant | Decrease in SBP [7]: 23%

CN1CC2(CCN(CCc3c[nH]c4ccccc34)CC2)OCC1=O
Decrease in SBP [13]: 17% | Decrease in SBP [4]: 34% | Decrease in SBP [5]: 50% | Decrease in SBP [14]: 20% | Decrease in SBP [6]: 26% | Decrease in SBP [15]: 25% | Decrease in SBP [7]: 44% | Decrease in SBP [16]: 19%

CC1OC2(CCN(CCc3c[nH]c4ccccc34)CC2)CNC1=O (centres undefined)
Decrease in SBP [4]: 21% | Decrease in SBP [5]: 30% | Decrease in SBP [6]: 26% | Decrease in SBP [7]: 36%

COc1cc2c(cc1OC)[C@@H]1C[C@@]3(CCN1CC2)CN(C)C(=O)CO3
Decrease in SBP [8]: Not significant | Decrease in SBP [9]: Not significant | Decrease in SBP [11]: Not significant | Decrease in SBP [10]: Not significant

O=C1COC2(CCN(CCc3c[nH]c4ccccc34)CC2)C(c2ccccc2)N1 (centres undefined)
Decrease in SBP [5]: 21% | Decrease in SBP [8]: Not significant | Decrease in SBP [7]: 19% | Decrease in SBP [10]: Not significant

COc1ccc(CCN2CCC3(CC2)CNC(=O)CO3)cc1
Decrease in SBP [17]: Not significant | Decrease in SBP [18]: Not significant | Decrease in SBP [19]: Not significant | Decrease in SBP [20]: Not significant

O=C1COC2(CCN(CCc3ccc(Cl)cc3)CC2)CN1
Decrease in SBP [17]: Not significant | Decrease in SBP [18]: Not significant | Decrease in SBP [19]: Not significant | Decrease in SBP [20]: Not significant

CC1NC(=O)COC12CCN(CCc1c[nH]c3ccccc13)CC2 (centres undefined)
Decrease in SBP [4]: 41% | Decrease in SBP [5]: 56% | Decrease in SBP [14]: 24% | Decrease in SBP [6]: 50% | Decrease in SBP [23]: Not significant | Decrease in SBP [15]: 24% | Decrease in SBP [7]: 48% | Decrease in SBP [16]: 36%

CCC1N(C)C(=O)COC12CCN(CCc1c[nH]c3ccccc13)CC2 (centres undefined)
Decrease in SBP [8]: Not significant | Decrease in SBP [9]: Not significant | Decrease in SBP [11]: Not significant | Decrease in SBP [10]: Not significant

From ChEMBL document CHEMBL1122233, “Antihypertensive 9-substituted 1-oxa-4,9-diazaspiro[5.5]undecan-3-ones” (J Med Chem, 1983)
